Measured values as given in ChEMBL document CHEMBL1144581, “alpha-Amino acid derivatives as proton pump inhibitors and potent anti-ulcer agents” (2007).
The source made the active and inactive calls. No cut-off for these calls is given here.

Assays:
Rattus norvegicus [1] = species on record: Rattus norvegicus; assay: Antisecretory activity in rat pylorus ligation-induced ulcer model determined by ratio of free acidity inhibition in drug treated to untreated control; format: functional
Outline: (§1)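 Sprague Dawley rats (130-150 g) fasted 24 h with water ad libitum; pylorus ligated through a midline incision under ether anesthesia. Dosing oral, 1 h before ligation. Gastric juice free and total acidity titrated against 0.01 N NaOH, with Topfer's reagent and phenolphthalein as indicators. Values expressed as ratio of percent inhibition, treated vs control group.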

Rattus norvegicus [2] = species on record: Rattus norvegicus; assay: Inhibition of gastric H+/K(+)-ATPase activity in Sprague-Dawley rat microsomal vesicles at 10 umol; format: microsomes; details: Stomach, Microsome
Outline: (§2)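 Rat gastric microsomes were prepared by density gradient and differential centrifugation. The medium held 40 mM Tris-HCl pH 7.4, 2 mM MgCl2, 10 mM KCl (water for blank) and […] vesicular protein. Compound was preincubated 30 min at 37 °C. Tris-ATP at 0.3, 1.0 or 3 mM was then added for 20 min and stopped with chilled 10% TCA. Released Pi was read at 530 nm; % inhibition vs control.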

Rattus norvegicus [3] = species on record: Rattus norvegicus; assay: Antisecretory activity in rat pylorus ligation-induced ulcer model determined by ratio of total acidity inhibition in drug treated to untreated control; format: functional; outline: as §1
Rattus norvegicus [4] = species on record: Rattus norvegicus; assay: Inhibition of p-NPPase in Sprague-Dawley rat microsomal vesicles at 100 uM in presence of 5.0 mM of p-NPP; format: microsomes; details: Microsome
Outline: (§3)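 Rat gastric microsomes were assayed in 10 mM PIPES/Tris pH 7.0 with 5 mM KCl. Compound was preincubated 30 min at 37 °C. p-NPP at 1.0, 3.0 or 5.0 mM was added and incubated 20 min at 37 °C, then stopped with 0.5 N NaOH. p-Nitrophenol release was read at 410 nm; % inhibition vs control.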

Rattus norvegicus [5] = species on record: Rattus norvegicus; assay: Inhibition of p-NPPase in Sprague-Dawley rat microsomal vesicles at 100 uM in presence of 3.0 mM of p-NPP; format: microsomes; details: Microsome; outline: as §3
Rattus norvegicus [6] = assay: Antisecretory activity in rat pylorus ligation-induced ulcer model assessed as inhibition of free acidity of gastric juice at 20 mg/kg; format: functional, organism-based; parameters: dose 20 mg/kg; outline: as §1
Rattus norvegicus [7] = species on record: Rattus norvegicus; assay: Inhibition of p-NPPase in Sprague-Dawley rat microsomal vesicles at 30 uM in presence of 1.0 mM of p-NPP; format: microsomes; details: Microsome; outline: as §3
Rattus norvegicus [8] = species on record: Rattus norvegicus; assay: Inhibition of gastric H+/K(+)-ATPase activity in Sprague-Dawley rat microsomal vesicles at 30 uM in presence of 0.3 mM of ATP; format: microsomes; details: Stomach, Microsome; outline: as §2
Rattus norvegicus [9] = species on record: Rattus norvegicus; assay: Inhibition of gastric H+/K(+)-ATPase activity in Sprague-Dawley rat microsomal vesicles at 100 uM in presence of 0.3 mM of ATP; format: microsomes; details: Stomach, Microsome; outline: as §2
Rattus norvegicus [10] = species on record: Rattus norvegicus; assay: Inhibition of p-NPPase in Sprague-Dawley rat microsomal vesicles at 1000 uM in presence of 1.0 mM of p-NPP; format: microsomes; details: Microsome; outline: as §3
Rattus norvegicus [11] = species on record: Rattus norvegicus; assay: Inhibition of gastric H+/K(+)-ATPase activity in Sprague-Dawley rat microsomal vesicles at 1000 uM in presence of 0.3 mM of ATP; format: microsomes; details: Stomach, Microsome; outline: as §2
Rattus norvegicus [12] = species on record: Rattus norvegicus; assay: Inhibition of p-NPPase in Sprague-Dawley rat microsomal vesicles at 300 uM in presence of 1.0 mM of p-NPP; format: microsomes; details: Microsome; outline: as §3
Rattus norvegicus [13] = species on record: Rattus norvegicus; assay: Inhibition of gastric H+/K(+)-ATPase activity in Sprague-Dawley rat microsomal vesicles at 30 uM in presence of 3.0 mM of ATP; format: microsomes; details: Stomach, Microsome; outline: as §2
Rattus norvegicus [14] = assay: Antisecretory activity in rat pylorus ligation-induced ulcer model assessed as inhibition of total acidity of gastric juice at 20 mg/kg; format: functional, organism-based; parameters: dose 20 mg/kg; outline: as §1
Rattus norvegicus [15] = species on record: Rattus norvegicus; assay: Inhibition of gastric H+/K(+)-ATPase activity in Sprague-Dawley rat microsomal vesicles at 100 uM in presence of 3.0 mM of ATP; format: microsomes; details: Stomach, Microsome; outline: as §2
Rattus norvegicus [16] = species on record: Rattus norvegicus; assay: Inhibition of gastric H+/K(+)-ATPase activity in Sprague-Dawley rat microsomal vesicles at 30 uM in presence of 1.0 mM of ATP; format: microsomes; details: Stomach, Microsome; outline: as §2
Rattus norvegicus [17] = species on record: Rattus norvegicus; assay: Inhibition of p-NPPase in Sprague-Dawley rat microsomal vesicles at 10 uM in presence of 3.0 mM of p-NPP; format: microsomes; details: Microsome; outline: as §3
Rattus norvegicus [18] = species on record: Rattus norvegicus; assay: Inhibition of gastric H+/K(+)-ATPase activity in Sprague-Dawley rat microsomal vesicles at 300 uM in presence of 0.3 mM of ATP; format: microsomes; details: Stomach, Microsome; outline: as §2
Rattus norvegicus [19] = species on record: Rattus norvegicus; assay: Inhibition of gastric H+/K(+)-ATPase activity in Sprague-Dawley rat microsomal vesicles at 3 uM in presence of 1.0 mM of ATP; format: microsomes; details: Stomach, Microsome; outline: as §2
Rattus norvegicus [20] = species on record: Rattus norvegicus; assay: Inhibition of p-NPPase in Sprague-Dawley rat microsomal vesicles at 10 uM in presence of 1.0 mM of p-NPP; format: microsomes; details: Microsome; outline: as §3
Rattus norvegicus [21] = species on record: Rattus norvegicus; assay: Inhibition of gastric H+/K(+)-ATPase activity in Sprague-Dawley rat microsomal vesicles at 100 uM in presence of 1.0 mM of ATP; format: microsomes; details: Stomach, Microsome; outline: as §2
Rattus norvegicus [22] = species on record: Rattus norvegicus; assay: Inhibition of gastric H+/K(+)-ATPase activity in Sprague-Dawley rat microsomal vesicles at 1000 uM in presence of 1.0 mM of ATP; format: microsomes; details: Stomach, Microsome; outline: as §2
Rattus norvegicus [23] = species on record: Rattus norvegicus; assay: Inhibition of p-NPPase in Sprague-Dawley rat microsomal vesicles at 30 uM in presence of 5.0 mM of p-NPP; format: microsomes; details: Microsome; outline: as §3
Rattus norvegicus [24] = species on record: Rattus norvegicus; assay: Inhibition of p-NPPase in Sprague-Dawley rat microsomal vesicles at 1000 uM in presence of 3.0 mM of p-NPP; format: microsomes; details: Microsome; outline: as §3
Rattus norvegicus [25] = species on record: Rattus norvegicus; assay: Inhibition of gastric H+/K(+)-ATPase activity in Sprague-Dawley rat microsomal vesicles at 3 uM in presence of 3.0 mM of ATP; format: microsomes; details: Stomach, Microsome; outline: as §2
Rattus norvegicus [26] = species on record: Rattus norvegicus; assay: Inhibition of p-NPPase in Sprague-Dawley rat microsomal vesicles at 100 uM in presence of 1.0 mM of p-NPP; format: microsomes; details: Microsome; outline: as §3
Rattus norvegicus [27] = species on record: Rattus norvegicus; assay: Inhibition of p-NPPase in Sprague-Dawley rat microsomal vesicles at 10 uM in presence of 5.0 mM of p-NPP; format: microsomes; details: Microsome; outline: as §3
Rattus norvegicus [28] = species on record: Rattus norvegicus; assay: Inhibition of p-NPPase in Sprague-Dawley rat microsomal vesicles at 3 uM in presence of 1.0 mM of p-NPP; format: microsomes; details: Microsome; outline: as §3
Rattus norvegicus [29] = species on record: Rattus norvegicus; assay: Inhibition of gastric H+/K(+)-ATPase activity in Sprague-Dawley rat microsomal vesicles at 10 uM in presence of 3.0 mM of ATP; format: microsomes; details: Stomach, Microsome; outline: as §2
Rattus norvegicus [30] = species on record: Rattus norvegicus; assay: Inhibition of p-NPPase in Sprague-Dawley rat microsomal vesicles at 3 uM in presence of 3.0 mM of p-NPP; format: microsomes; details: Microsome; outline: as §3
Rattus norvegicus [31] = species on record: Rattus norvegicus; assay: Inhibition of gastric H+/K(+)-ATPase activity in Sprague-Dawley rat microsomal vesicles at 300 uM in presence of 3.0 mM of ATP; format: microsomes; details: Stomach, Microsome; outline: as §2
Rattus norvegicus [32] = species on record: Rattus norvegicus; assay: Inhibition of p-NPPase in Sprague-Dawley rat microsomal vesicles at 30 uM in presence of 3.0 mM of p-NPP; format: microsomes; details: Microsome; outline: as §3
Rattus norvegicus [33] = species on record: Rattus norvegicus; assay: Inhibition of gastric H+/K(+)-ATPase activity in Sprague-Dawley rat microsomal vesicles at 3 uM in presence of 0.3 mM of ATP; format: microsomes; details: Stomach, Microsome; outline: as §2
Rattus norvegicus [34] = species on record: Rattus norvegicus; assay: Inhibition of gastric H+/K(+)-ATPase activity in Sprague-Dawley rat microsomal vesicles at 10 uM in presence of 0.3 mM of ATP; format: microsomes; details: Stomach, Microsome; outline: as §2
Rattus norvegicus [35] = species on record: Rattus norvegicus; assay: Inhibition of gastric H+/K(+)-ATPase activity in Sprague-Dawley rat microsomal vesicles at 1000 uM in presence of 3.0 mM of ATP; format: microsomes; details: Stomach, Microsome; outline: as §2
Rattus norvegicus [36] = species on record: Rattus norvegicus; assay: Inhibition of p-NPPase in Sprague-Dawley rat microsomal vesicles at 300 uM in presence of 3.0 mM of p-NPP; format: microsomes; details: Microsome; outline: as §3
Rattus norvegicus [37] = species on record: Rattus norvegicus; assay: Inhibition of gastric H+/K(+)-ATPase activity in Sprague-Dawley rat microsomal vesicles at 10 uM in presence of 1.0 mM of ATP; format: microsomes; details: Stomach, Microsome; outline: as §2
Rattus norvegicus [38] = species on record: Rattus norvegicus; assay: Inhibition of gastric H+/K(+)-ATPase activity in Sprague-Dawley rat microsomal vesicles at 300 uM in presence of 1.0 mM of ATP; format: microsomes; details: Stomach, Microsome; outline: as §2

COC(=O)[C@@H]1CCCN1C(=O)Cc1ccc(OC)cc1
Activity (Rattus norvegicus [1]): 0.81
inhibition (Rattus norvegicus [2]): 52%
Activity (Rattus norvegicus [3]): 0.86

O=C1CC[C@@H](C(=O)O)N1 [PIDOLIC ACID]
Activity (Rattus norvegicus [1]): 0.69
inhibition (Rattus norvegicus [2]): 67%
Activity (Rattus norvegicus [3]): 0.75

O=C(O)[C@H]1CCC(=O)N1Cc1ccccc1
Activity (Rattus norvegicus [1]): 0.46
inhibition (Rattus norvegicus [2]): 55%
Activity (Rattus norvegicus [3]): 0.51

O=C(O)[C@@H]1CCC(=O)N1Cc1ccccc1Cc1ccccc1
Activity (Rattus norvegicus [1]): 0.48
inhibition (Rattus norvegicus [2]): 71%
Activity (Rattus norvegicus [3]): 0.33

O=C1N[C@H](C(=O)O)[C@H](/C=C/c2ccccc2)O1 (relative stereo)
inhibition (Rattus norvegicus [4]): 16%
Activity (Rattus norvegicus [1]): 0.96
inhibition (Rattus norvegicus [5]): 18%
Activity (Rattus norvegicus [6]): Active
inhibition (Rattus norvegicus [7]): 33%
inhibition (Rattus norvegicus [2]): 59%
inhibition (Rattus norvegicus [8]): 27%
inhibition (Rattus norvegicus [9]): 32%
inhibition (Rattus norvegicus [10]): 85%
inhibition (Rattus norvegicus [11]): 67%
inhibition (Rattus norvegicus [12]): 56%
inhibition (Rattus norvegicus [13]): 34%
Activity (Rattus norvegicus [14]): Active
inhibition (Rattus norvegicus [15]): 28%
inhibition (Rattus norvegicus [16]): 12%
inhibition (Rattus norvegicus [17]): 16%
inhibition (Rattus norvegicus [18]): 51%
inhibition (Rattus norvegicus [19]): 12%
inhibition (Rattus norvegicus [20]): 16%
inhibition (Rattus norvegicus [21]): 16%
Activity (Rattus norvegicus [3]): 1.07
inhibition (Rattus norvegicus [22]): 55%
inhibition (Rattus norvegicus [23]): 13%
inhibition (Rattus norvegicus [24]): 38%
inhibition (Rattus norvegicus [25]): 25%
inhibition (Rattus norvegicus [26]): 42%
inhibition (Rattus norvegicus [27]): 5%
inhibition (Rattus norvegicus [28]): 13%
inhibition (Rattus norvegicus [29]): 30%
inhibition (Rattus norvegicus [30]): 26%
inhibition (Rattus norvegicus [31]): 46%
inhibition (Rattus norvegicus [32]): 8%
inhibition (Rattus norvegicus [33]): 20%
inhibition (Rattus norvegicus [34]): 23%
inhibition (Rattus norvegicus [35]): 50%
inhibition (Rattus norvegicus [36]): 35%
inhibition (Rattus norvegicus [37]): 28%
inhibition (Rattus norvegicus [38]): 51%

Cc1ccccc1CN1C(=O)CC[C@H]1C(=O)OC(C)(C)C
Activity (Rattus norvegicus [1]): 0.63
inhibition (Rattus norvegicus [2]): 68%
Activity (Rattus norvegicus [3]): 0.62

Cc1ccccc1CN1C(=O)CC[C@H]1C(=O)O
Activity (Rattus norvegicus [1]): 0.92
inhibition (Rattus norvegicus [2]): 46%
Activity (Rattus norvegicus [3]): 0.89
